The structures appear in SMILES notation.

This is an account of results in ChEMBL document CHEMBL4411319, “Discovery of Macrocyclic Inhibitors of Apurinic/Apyrimidinic Endonuclease 1” (J Med Chem, 2019).

The nature of assay [1]: Cytotoxicity against human Pa02C cells after 48 hrs by Alamar Blue-based assay. The format is functional, cell-based. In outline: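 Patient-derived pancreatic Pa02c cells, low passage, kept in DMEM with 10% FBS. Plated at 2000 cells/well on poly-D-lysine-coated plates and grown overnight at 37 °C, 5% CO2. Dosed in 5% FBS DMEM from 100 μM, 1:2 serial dilution, 5 points, with DMSO vehicle and drug-background wells. Grown 48 h, then fresh medium with 10% Alamar Blue for 4 h and fluorescence read. Background subtracted, normalized to media alone, mean with standard error.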

The target in assay [2] is T1, DNA repair nuclease/redox regulator APEX1 (Homo sapiens, UniProt P27695). In words: Inhibition of full length human APE1 assessed as reduction in endonuclease activity by measuring DNA cleavage of abasic sites using 6-FAM labelled two annealed oligonucleotides as AP site mimic substrate by fluorescence-based assay. Put shortly: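 Purified full-length APE1 (0.25-1.25 nM) added at once to 50 nM annealed duplex: 5'-6-FAM-labelled AP-site-mimic strand paired with a quencher-labelled strand. Buffer 50 mM Tris, 1 mM MgCl2, 50 mM NaCl, pH 7.5. Compound in triplicate, 10-point 1:2 dilution from 100 μM. Fluorescence from cleavage read kinetically at five 1-min intervals. Reaction rate compared with DMSO vehicle.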
T1 sequence (P27695 whole entry): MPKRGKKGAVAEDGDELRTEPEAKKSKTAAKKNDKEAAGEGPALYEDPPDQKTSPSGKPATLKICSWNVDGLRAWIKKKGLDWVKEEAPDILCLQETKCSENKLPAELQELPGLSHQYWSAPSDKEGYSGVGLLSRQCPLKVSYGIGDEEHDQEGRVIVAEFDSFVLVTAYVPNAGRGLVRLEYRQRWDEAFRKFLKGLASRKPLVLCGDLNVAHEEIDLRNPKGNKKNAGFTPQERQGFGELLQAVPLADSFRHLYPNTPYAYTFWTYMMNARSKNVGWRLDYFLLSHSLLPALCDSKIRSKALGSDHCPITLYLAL

Assay [3] is described as follows: Induction of DNA damage in human ST8814 cells measuring tail DNA level at 100 uM after 1 hr in presence of MMS by comet assay (reference value: 16%). The format is functional. Put shortly:
(§1)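 Malignant peripheral nerve sheath tumor ST8814 cells seeded at 130,000/well in DMEM + 10% FBS and grown overnight. Treated 1 h at 37 °C in Opti-MEM with compound (100 μM or EC30) alone or with 1.0 mM MMS. Trypsinized, then alkaline comet assay: lysis 60 min, unwinding at pH 13 for 20 min, electrophoresis at 1 V/cm for 30 min, SYBR Gold stain. Percent tail DNA averaged over 20 comets; two independent experiments.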

The target of assay [4] is T1, DNA repair nuclease/redox regulator APEX1. In words: Inhibition of APE1 in human ST8814 cells assessed as effect on MMS-induced DNA damage by measuring tail DNA level at 100 uM after 1 hr in presence of MMS by comet assay. Also noted: scale not given: the % may be the effect or the level left. The format is cell-based. In outline:
as §1

A word on the EC50: it is the concentration that produces a half-maximal response. The term IC50 denotes the concentration needed to halve the response being measured. The compound `C[C@H]1/C=C/CC(=O)N[C@H](c2ccc(C(F)(F)F)cc2)CC(=O)N[C@@H](Cc2c[nH]c3ccccc23)C(=O)N[C@H]1c1ccccc1` came in with an EC50 in assay [1] of 58.5 µM. In addition, the IC50 in assay [2] came to 26.5 µM. Also, the values for the Activity in assay [3] and in assay [4] were 12% and 67%, respectively.
Compound `C[C@H]1/C=C/CC(=O)N[C@H](c2ccc(Cl)cc2)CC(=O)N[C@@H](Cc2c[nH]c3ccccc23)C(=O)N[C@H]1c1ccccc1` came in with an EC50 in assay [1] of 22 µM. The IC50 in assay [2] was more than 100 µM.
In turn, `C[C@H]1/C=C/CC(=O)OCCCCC(=O)N[C@@H](Cc2c[nH]c3ccccc23)C(=O)N[C@H]1c1ccccc1` displayed an EC50 in assay [1] of more than 50 µM. Moreover, the IC50 in assay [2] is 63.5 µM.
As to `Cc1ccc(S(=O)(=O)n2cccc2[C@@H]2NC(=O)[C@H](Cc3c[nH]c4ccccc34)NC(=O)C[C@@H](CCc3ccccc3)NC(=O)C/C=C/[C@@H]2C)cc1`, the EC50 in assay [1] is more than 100 µM. The concentration for half-maximal inhibition (IC50) in assay [2] was 2.7 µM. Besides, the values for the Activity in assay [3] and in assay [4] were 12% and 54%, respectively.
With `C[C@H]1/C=C/CC(=O)OCCCC(=O)N[C@@H](Cc2c[nH]c3ccccc23)C(=O)N[C@H]1c1ccccc1`, the 50% effective concentration (EC50) in assay [1] was more than 100 µM. In addition, the IC50 in assay [2] was more than 100 µM.
With `Cc1ccc(S(=O)(=O)n2cccc2[C@@H]2NC(=O)[C@H](Cc3c[nH]c4ccccc34)NC(=O)CCNC(=O)C/C=C/[C@@H]2C)cc1`, the EC50 in assay [1] came to 58.4 µM. For the same compound, the 50% inhibitory concentration (IC50) in assay [2] was 33.2 µM. The Activity is 12% in assay [3] and 96% in assay [4].
Regarding `Cc1ccc(S(=O)(=O)n2cccc2[C@@H]2NC(=O)[C@H](Cc3c[nH]c4ccccc34)NC(=O)C(Oc3ccc(C(F)(F)F)cc3)CCOC(=O)C/C=C/[C@@H]2C)cc1` (stereo partly specified), in assay [2], the IC50 stood at 2.5 µM and the inhibition entry was “Dose-dependent effect”.
As for `Cc1ccc(S(=O)(=O)n2cccc2[C@@H]2NC(=O)[C@H](Cc3c[nH]c4ccccc34)NC(=O)CCCNC(=O)C/C=C/[C@@H]2C)cc1`, a half-maximal effect in assay [1] (EC50) was put at 35 µM. Further, the IC50 in assay [2] amounted to 29.2 µM.
Take `Cc1ccc(S(=O)(=O)n2cccc2[C@@H]2NC(=O)[C@H](Cc3c[nH]c4ccccc34)NC(=O)C[C@@H](c3ccc(Cl)cc3)NC(=O)C/C=C/[C@@H]2C)cc1`: the EC50 in assay [1] is more than 100 µM. For the same compound, the IC50 in assay [2] came to 12.1 µM.
The matching figures for `Cc1ccc(S(=O)(=O)n2cccc2[C@@H]2NC(=O)[C@H](Cc3c[nH]c4ccccc34)NC(=O)CCCCNC(=O)C/C=C/[C@@H]2C)cc1`: more than 100 µM and more than 50 µM.
`Cc1ccc(S(=O)(=O)n2cccc2[C@@H]2NC(=O)[C@H](Cc3c[nH]c4ccccc34)NC(=O)C[C@@H](Cc3ccc(Cl)cc3)NC(=O)C/C=C/[C@@H]2C)cc1` registered an EC50 in assay [1] of more than 100 µM. In addition, the IC50 in assay [2] came out at 1.9 µM.
As for `Cc1ccc(S(=O)(=O)n2cccc2[C@@H]2NC(=O)[C@H](Cc3c[nH]c4ccccc34)NC(=O)C(Oc3ccccc3)CCOC(=O)C/C=C/[C@@H]2C)cc1` (stereo partly specified), the inhibition entry in assay [2] is “Dose-dependent effect”.
Regarding `CC(=O)Nc1sc2c(c1-c1nc3ccccc3s1)CCN(C(C)C)C2`, the Activity stood at 17% in assay [3] and 34% in assay [4].
The compound `Cc1ccc(S(=O)(=O)n2cccc2[C@@H]2NC(=O)[C@H](Cc3c[nH]c4ccccc34)NC(=O)C[C@@H](c3ccc(F)cc3)NC(=O)C/C=C/[C@@H]2C)cc1` gave an EC50 in assay [1] of more than 100 µM. The IC50 in assay [2] amounted to 5.7 µM.
The matching figures for `Cc1ccc(S(=O)(=O)n2cccc2[C@@H]2NC(=O)[C@H](Cc3c[nH]c4ccccc34)NC(=O)CCCOC(=O)C/C=C/[C@@H]2C)cc1`: more than 100 µM and 10.6 µM.
The matching figures for `C[C@H]1/C=C/CC(=O)N[C@H](c2ccc(F)cc2)CC(=O)N[C@@H](Cc2c[nH]c3ccccc23)C(=O)N[C@H]1c1ccccc1`: 36.2 µM and 55.1 µM.
`Cc1ccc(S(=O)(=O)n2cccc2[C@@H]2NC(=O)[C@H](Cc3c[nH]c4ccccc34)NC(=O)CCCCOC(=O)C/C=C/[C@@H]2C)cc1` gave an EC50 in assay [1] of more than 100 µM. Also, the half-maximal inhibitory concentration (IC50) in assay [2] is 9.3 µM. Besides, the figures for the Activity in assay [3] and in assay [4] were 26% and 27%, respectively.
In assay [1], `Cc1ccc(S(=O)(=O)n2cccc2[C@@H]2NC(=O)[C@H](Cc3c[nH]c4ccccc34)NC(=O)C[C@@H](c3ccc(C(F)(F)F)cc3)NC(=O)C/C=C/[C@@H]2C)cc1` had an EC50 of more than 100 µM. The IC50 in assay [2] is 1.3 µM. In addition, the figures for the Activity in assay [3] and in assay [4] were 18% and 95%, respectively.
In turn, `Cc1ccc([C@@H]2CC(=O)N[C@@H](Cc3c[nH]c4ccccc34)C(=O)N[C@@H](c3cccn3S(=O)(=O)c3ccc(C)cc3)[C@@H](C)/C=C/CC(=O)N2)cc1` registered an EC50 in assay [1] of more than 100 µM. Besides, in assay [2], the IC50 amounted to 2.5 µM. The values for the Activity in assay [3] and in assay [4] were 20% and 40%, respectively.
Compound `Cc1ccc(S(=O)(=O)n2cccc2[C@@H]2NC(=O)[C@H](Cc3c[nH]c4ccccc34)NC(=O)C[C@H](CCc3ccccc3)NC(=O)C/C=C/[C@@H]2C)cc1` had an EC50 in assay [1] of more than 100 µM. Moreover, in assay [2], the IC50 is 2.6 µM.
`Cc1ccc(S(=O)(=O)n2cccc2[C@@H]2NC(=O)[C@H](Cc3c[nH]c4ccccc34)NC(=O)C(c3ccccc3)CCOC(=O)C/C=C/[C@@H]2C)cc1` (stereo partly specified): the inhibition entry in assay [2] was “Dose-dependent effect”.
The compound `Cc1ccc(S(=O)(=O)n2cccc2[C@@H]2NC(=O)[C@H](Cc3c[nH]c4ccccc34)NC(=O)C[C@@H](c3cccc(C(F)(F)F)c3)NC(=O)C/C=C/[C@@H]2C)cc1` came in with an EC50 in assay [1] of 6.7 µM. Moreover, in assay [2], the IC50 was found to be 52.6 µM.
Take `C[C@H]1/C=C/CC(=O)OCCC(Oc2ccc3c(c2)OCO3)C(=O)N[C@@H](Cc2c[nH]c3ccccc23)C(=O)N[C@H]1c1ccccc1` (stereo partly specified): in assay [2], the IC50 worked out at 1.8 µM and the inhibition result is “Dose-dependent effect”.
